Laboratory results from the M2OR odorant receptor database.

Tests used:
Details in all cases: stereoisomer not certain
UniProt Q8VGX3 = target: T1, UniProt Q8VGX3
T1 sequence (whole entry): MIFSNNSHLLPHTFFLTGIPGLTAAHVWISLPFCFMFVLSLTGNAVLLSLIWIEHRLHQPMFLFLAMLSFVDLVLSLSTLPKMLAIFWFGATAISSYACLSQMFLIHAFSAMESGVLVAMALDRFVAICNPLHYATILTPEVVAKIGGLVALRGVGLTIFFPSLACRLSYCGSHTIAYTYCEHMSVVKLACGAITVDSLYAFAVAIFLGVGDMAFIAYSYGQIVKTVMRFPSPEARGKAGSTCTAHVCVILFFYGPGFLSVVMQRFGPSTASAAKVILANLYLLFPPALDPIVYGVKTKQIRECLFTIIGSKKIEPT
Outline: (§1)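 Each entry records the cell line, G-protein, co-transfected protein and tags used. Methods varied with the source, often transient luciferase assays in mammalian cell lines. A receptor–molecule pair is called responsive (active) if the original authors judged its signal statistically different from baseline and non-responsive (inactive) otherwise.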

UniProt Q8VGX5 = target: T2, UniProt Q8VGX5
T2 sequence (whole entry): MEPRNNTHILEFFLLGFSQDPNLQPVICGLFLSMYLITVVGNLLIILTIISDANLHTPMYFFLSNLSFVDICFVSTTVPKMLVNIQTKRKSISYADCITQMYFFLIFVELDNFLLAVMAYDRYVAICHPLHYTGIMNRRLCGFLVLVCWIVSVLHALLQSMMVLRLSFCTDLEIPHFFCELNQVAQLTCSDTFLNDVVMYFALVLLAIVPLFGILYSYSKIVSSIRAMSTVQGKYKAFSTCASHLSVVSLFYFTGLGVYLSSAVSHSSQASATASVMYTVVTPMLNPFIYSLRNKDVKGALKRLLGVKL
Outline: as §1

UniProt Q8VGZ2 = target: T3, UniProt Q8VGZ2
T3 sequence (whole entry): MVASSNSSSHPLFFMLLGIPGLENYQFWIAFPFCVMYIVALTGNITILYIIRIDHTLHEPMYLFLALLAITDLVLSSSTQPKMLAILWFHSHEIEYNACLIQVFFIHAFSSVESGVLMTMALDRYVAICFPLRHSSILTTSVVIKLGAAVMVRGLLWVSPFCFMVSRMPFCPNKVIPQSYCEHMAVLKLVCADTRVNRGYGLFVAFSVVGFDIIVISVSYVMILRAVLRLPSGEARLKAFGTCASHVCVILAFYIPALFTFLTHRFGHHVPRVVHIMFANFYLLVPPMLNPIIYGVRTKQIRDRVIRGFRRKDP
Outline: as §1

UniProt Q8VGZ7 = target: T4, UniProt Q8VGZ7
T4 sequence (whole entry): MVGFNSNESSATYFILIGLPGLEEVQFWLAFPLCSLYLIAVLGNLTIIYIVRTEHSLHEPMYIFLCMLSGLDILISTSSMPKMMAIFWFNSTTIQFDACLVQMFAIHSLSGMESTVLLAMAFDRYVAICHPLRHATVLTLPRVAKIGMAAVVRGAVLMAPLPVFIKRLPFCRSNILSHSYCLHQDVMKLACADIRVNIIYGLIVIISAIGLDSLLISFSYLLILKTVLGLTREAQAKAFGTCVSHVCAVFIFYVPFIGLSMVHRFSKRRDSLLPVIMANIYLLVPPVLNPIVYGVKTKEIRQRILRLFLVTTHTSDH
Outline: as §1

UniProt Q8VH16 = target: T5, UniProt Q8VH16
T5 sequence (whole entry): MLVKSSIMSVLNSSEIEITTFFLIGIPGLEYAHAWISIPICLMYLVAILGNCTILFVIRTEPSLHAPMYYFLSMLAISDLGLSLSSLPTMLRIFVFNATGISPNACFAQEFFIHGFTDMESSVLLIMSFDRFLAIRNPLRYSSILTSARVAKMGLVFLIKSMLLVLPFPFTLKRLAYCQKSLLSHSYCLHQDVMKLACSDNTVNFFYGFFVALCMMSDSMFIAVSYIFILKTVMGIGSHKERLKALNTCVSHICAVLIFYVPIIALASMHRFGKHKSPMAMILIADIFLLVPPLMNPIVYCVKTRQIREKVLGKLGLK
Outline: as §1

UniProt Q8VH20 = target: T6, UniProt Q8VH20
T6 sequence (whole entry): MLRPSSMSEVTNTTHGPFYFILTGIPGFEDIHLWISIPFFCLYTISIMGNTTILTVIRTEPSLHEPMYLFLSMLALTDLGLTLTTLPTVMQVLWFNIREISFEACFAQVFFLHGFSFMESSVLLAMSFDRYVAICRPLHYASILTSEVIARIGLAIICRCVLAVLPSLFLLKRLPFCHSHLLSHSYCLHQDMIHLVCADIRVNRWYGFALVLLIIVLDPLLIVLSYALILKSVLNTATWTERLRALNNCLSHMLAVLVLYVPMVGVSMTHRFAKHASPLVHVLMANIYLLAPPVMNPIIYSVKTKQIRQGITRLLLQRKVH
Outline: as §1

UniProt Q8VH21 = target: T7, UniProt Q8VH21
T7 sequence (whole entry): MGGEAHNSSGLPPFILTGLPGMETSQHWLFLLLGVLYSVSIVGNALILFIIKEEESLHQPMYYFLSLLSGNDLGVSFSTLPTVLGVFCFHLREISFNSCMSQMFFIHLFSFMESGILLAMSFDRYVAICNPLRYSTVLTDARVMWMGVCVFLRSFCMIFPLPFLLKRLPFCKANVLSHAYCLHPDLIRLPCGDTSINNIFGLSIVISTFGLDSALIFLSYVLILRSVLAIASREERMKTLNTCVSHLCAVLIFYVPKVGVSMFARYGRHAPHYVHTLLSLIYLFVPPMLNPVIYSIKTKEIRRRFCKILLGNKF
Outline: as §1

UniProt Q924H8 = target: T8, UniProt Q924H8
T8 sequence (whole entry): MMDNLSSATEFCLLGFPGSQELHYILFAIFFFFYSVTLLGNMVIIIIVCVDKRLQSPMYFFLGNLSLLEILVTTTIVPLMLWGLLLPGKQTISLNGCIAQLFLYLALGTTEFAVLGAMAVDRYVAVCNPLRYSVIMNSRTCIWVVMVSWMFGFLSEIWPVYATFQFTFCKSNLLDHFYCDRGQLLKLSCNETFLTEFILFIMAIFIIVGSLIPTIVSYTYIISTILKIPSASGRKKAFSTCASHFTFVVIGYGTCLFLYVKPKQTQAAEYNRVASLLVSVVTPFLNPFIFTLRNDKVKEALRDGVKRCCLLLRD
Outline: as §1

UniProt Q99NH4 = target: UniProt Q99NH4
Outline: as §1

UniProt Q920P1 = target: T9, UniProt Q920P1
T9 sequence (whole entry): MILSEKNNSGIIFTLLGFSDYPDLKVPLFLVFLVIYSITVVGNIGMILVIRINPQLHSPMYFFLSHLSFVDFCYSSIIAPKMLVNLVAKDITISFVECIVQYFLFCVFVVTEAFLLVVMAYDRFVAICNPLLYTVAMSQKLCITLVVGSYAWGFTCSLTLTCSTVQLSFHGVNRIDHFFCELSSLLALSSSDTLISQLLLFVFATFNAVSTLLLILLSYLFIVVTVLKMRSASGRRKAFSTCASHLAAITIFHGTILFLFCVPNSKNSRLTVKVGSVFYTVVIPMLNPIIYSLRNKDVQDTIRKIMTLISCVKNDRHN
Outline: as §1

UniProt Q920P2 = target: T10, UniProt Q920P2
T10 sequence (whole entry): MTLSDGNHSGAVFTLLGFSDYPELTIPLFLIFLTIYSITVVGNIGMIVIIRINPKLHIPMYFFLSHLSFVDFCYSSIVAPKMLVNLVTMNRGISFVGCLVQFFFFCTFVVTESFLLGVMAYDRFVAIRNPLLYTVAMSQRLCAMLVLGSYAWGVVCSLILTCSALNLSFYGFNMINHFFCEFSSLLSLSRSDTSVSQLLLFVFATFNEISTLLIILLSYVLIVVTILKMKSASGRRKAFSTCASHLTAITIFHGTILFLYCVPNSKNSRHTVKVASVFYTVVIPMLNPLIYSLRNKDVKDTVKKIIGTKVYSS
Outline: as §1

UniProt Q8VGX8 = target: T11, UniProt Q8VGX8
T11 sequence (whole entry): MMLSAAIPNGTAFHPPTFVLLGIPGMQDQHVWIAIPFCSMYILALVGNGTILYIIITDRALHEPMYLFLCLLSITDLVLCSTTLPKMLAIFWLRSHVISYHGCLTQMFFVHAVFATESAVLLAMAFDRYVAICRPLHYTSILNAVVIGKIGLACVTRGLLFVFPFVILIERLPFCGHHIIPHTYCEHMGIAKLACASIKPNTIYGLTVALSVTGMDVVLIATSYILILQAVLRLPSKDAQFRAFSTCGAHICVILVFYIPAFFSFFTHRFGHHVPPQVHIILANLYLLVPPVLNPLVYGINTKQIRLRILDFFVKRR
Outline: as §1

UniProt Q8VGY6 = target: T12, UniProt Q8VGY6
T12 sequence (whole entry): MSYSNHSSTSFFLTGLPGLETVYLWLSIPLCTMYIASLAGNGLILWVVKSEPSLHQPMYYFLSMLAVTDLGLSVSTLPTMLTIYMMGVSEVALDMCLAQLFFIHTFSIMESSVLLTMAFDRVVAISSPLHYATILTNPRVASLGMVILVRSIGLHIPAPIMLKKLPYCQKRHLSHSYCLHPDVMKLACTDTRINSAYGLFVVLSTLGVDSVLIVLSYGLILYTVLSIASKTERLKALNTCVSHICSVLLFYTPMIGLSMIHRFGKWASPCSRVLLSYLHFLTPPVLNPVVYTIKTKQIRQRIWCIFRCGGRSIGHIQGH
Outline: as §1

UniProt Q8VH10 = target: T13, UniProt Q8VH10
T13 sequence (whole entry): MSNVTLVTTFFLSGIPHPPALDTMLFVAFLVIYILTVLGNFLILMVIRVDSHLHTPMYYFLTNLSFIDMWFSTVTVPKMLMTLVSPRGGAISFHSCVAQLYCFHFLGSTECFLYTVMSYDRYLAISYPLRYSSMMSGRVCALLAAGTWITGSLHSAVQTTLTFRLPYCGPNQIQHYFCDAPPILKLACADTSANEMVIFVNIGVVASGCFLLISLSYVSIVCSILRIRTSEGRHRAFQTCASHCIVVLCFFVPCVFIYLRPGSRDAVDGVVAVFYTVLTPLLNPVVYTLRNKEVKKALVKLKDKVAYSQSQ
Outline: as §1

UniProt Q9EPN9 = target: T14, UniProt Q9EPN9
T14 sequence (whole entry): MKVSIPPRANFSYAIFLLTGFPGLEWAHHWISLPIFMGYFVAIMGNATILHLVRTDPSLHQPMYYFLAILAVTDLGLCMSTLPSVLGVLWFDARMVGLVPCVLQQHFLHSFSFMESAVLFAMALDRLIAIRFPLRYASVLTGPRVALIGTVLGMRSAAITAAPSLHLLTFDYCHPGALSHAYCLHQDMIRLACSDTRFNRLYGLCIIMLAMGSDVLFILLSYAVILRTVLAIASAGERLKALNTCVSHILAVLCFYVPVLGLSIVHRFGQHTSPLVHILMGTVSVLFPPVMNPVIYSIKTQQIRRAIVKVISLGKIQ
Outline: as §1

UniProt Q9R0K2 = target: UniProt Q9R0K2
Outline: as §1

UniProt Q9WU86 = target: T15, UniProt Q9WU86
T15 sequence (whole entry): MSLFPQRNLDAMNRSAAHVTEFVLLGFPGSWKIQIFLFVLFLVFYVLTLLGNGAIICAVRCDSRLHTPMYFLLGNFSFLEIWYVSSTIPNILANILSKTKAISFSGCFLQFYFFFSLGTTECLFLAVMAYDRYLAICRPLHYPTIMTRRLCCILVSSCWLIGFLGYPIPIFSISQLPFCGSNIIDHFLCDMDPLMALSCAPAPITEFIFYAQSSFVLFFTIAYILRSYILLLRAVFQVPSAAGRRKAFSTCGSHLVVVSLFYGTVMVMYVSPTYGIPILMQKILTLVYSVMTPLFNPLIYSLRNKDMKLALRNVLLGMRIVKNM
Outline: as §1

Measured: odorant receptor agonist call

UniProt Q9R0K2, sequence (Q9R0K2 as listed by the source): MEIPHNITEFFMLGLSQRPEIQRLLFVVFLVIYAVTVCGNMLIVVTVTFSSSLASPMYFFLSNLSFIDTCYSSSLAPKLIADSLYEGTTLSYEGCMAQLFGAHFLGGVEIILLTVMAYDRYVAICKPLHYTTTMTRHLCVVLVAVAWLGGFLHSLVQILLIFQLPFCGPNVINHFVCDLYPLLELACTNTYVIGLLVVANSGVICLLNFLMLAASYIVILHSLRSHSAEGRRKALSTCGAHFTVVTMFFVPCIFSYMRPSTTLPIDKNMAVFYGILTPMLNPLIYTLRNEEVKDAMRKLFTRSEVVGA
UniProt Q99NH4, sequence (Q99NH4 as listed by the source): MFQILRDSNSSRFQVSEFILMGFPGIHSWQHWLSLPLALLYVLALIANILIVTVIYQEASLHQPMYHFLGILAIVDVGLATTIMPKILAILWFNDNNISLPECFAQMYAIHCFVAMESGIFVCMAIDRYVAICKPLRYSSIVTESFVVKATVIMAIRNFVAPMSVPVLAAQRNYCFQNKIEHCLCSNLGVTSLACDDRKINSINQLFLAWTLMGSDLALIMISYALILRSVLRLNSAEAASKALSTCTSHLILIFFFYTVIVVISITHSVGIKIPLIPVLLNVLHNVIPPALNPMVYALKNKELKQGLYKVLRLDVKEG

C=C(C)C1CC=C(C=O)CC1 (centres undefined)
inactive: UniProt Q8VGX3 | UniProt Q8VGX5 | UniProt Q8VGZ2 | UniProt Q8VGZ7 | UniProt Q8VH16 | UniProt Q8VH20 | UniProt Q8VH21 | UniProt Q924H8

OCc1ccc2c(c1)OCO2
inactive: UniProt Q8VGX3 | UniProt Q8VGX5 | UniProt Q8VGZ2 | UniProt Q8VGZ7 | UniProt Q8VH16 | UniProt Q8VH20 | UniProt Q8VH21 | UniProt Q924H8

COc1ccc(C=O)cc1
inactive: UniProt Q8VGX3 | UniProt Q8VGX5 | UniProt Q8VGZ2 | UniProt Q8VGZ7 | UniProt Q8VH16 | UniProt Q8VH20 | UniProt Q8VH21 | UniProt Q924H8

CCCCC(Br)C(=O)O (centres undefined)
inactive: UniProt Q8VGX3 | UniProt Q8VGX5 | UniProt Q8VGZ2 | UniProt Q8VGZ7 | UniProt Q8VH16 | UniProt Q8VH21 | UniProt Q924H8
active: UniProt Q8VH20 | UniProt Q99NH4

c1ccncc1
inactive: UniProt Q920P1 | UniProt Q920P2

CCCCCCC(Br)C(=O)O (centres undefined)
inactive: UniProt Q8VGX3 | UniProt Q8VGX5 | UniProt Q8VGZ2 | UniProt Q8VGZ7 | UniProt Q8VH16 | UniProt Q8VH21 | UniProt Q924H8
active: UniProt Q8VH20

CCC1CCC(=O)O1 (centres undefined)
not listed: UniProt Q8VGX3 | UniProt Q8VH16 | UniProt Q8VH21 | UniProt Q924H8 | UniProt Q99NH4 | UniProt Q920P1 | UniProt Q920P2
inactive: all other assays above

Cc1ccc(OC(=O)Cc2ccccc2)cc1
inactive: UniProt Q8VGX3 | UniProt Q8VGX5 | UniProt Q8VGZ2 | UniProt Q8VGZ7 | UniProt Q8VH16 | UniProt Q8VH21 | UniProt Q924H8
active: UniProt Q8VH20

CC(C=O)Cc1ccc2c(c1)OCO2 (centres undefined)
inactive: UniProt Q8VGX3 | UniProt Q8VGZ2 | UniProt Q8VGZ7 | UniProt Q8VH16 | UniProt Q8VH20 | UniProt Q8VH21 | UniProt Q924H8
active: UniProt Q8VGX5

O=Cc1ccccc1
active: UniProt Q8VH21
inactive: UniProt Q8VGX3 | UniProt Q8VGX5 | UniProt Q8VGZ2 | UniProt Q8VGZ7 | UniProt Q8VH16 | UniProt Q8VH20 | UniProt Q924H8

C=CCc1ccc2c(c1)OCO2
inactive: UniProt Q920P1 | UniProt Q920P2
